Results published in publication PMC5006629 (Chemical & pharmaceutical bulletin, 2013).
Like-named read-outs stand apart in the source and are kept apart here.

Legend:
[1] = system: human HT-29 colon tumor cell line; assay: HT-29 tumor cell growth inhibition; assay type: cell-based
Procedure, shortened: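 Human HT-29 colon tumour cells. Two-stage screen: test compounds first tested at one concentration in triplicate for % growth inhibition.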

PDE3B = PDE3B (Homo sapiens, UniProt Q13370); assay type: biochemical
Chain of PDE3B (Q13370 whole entry): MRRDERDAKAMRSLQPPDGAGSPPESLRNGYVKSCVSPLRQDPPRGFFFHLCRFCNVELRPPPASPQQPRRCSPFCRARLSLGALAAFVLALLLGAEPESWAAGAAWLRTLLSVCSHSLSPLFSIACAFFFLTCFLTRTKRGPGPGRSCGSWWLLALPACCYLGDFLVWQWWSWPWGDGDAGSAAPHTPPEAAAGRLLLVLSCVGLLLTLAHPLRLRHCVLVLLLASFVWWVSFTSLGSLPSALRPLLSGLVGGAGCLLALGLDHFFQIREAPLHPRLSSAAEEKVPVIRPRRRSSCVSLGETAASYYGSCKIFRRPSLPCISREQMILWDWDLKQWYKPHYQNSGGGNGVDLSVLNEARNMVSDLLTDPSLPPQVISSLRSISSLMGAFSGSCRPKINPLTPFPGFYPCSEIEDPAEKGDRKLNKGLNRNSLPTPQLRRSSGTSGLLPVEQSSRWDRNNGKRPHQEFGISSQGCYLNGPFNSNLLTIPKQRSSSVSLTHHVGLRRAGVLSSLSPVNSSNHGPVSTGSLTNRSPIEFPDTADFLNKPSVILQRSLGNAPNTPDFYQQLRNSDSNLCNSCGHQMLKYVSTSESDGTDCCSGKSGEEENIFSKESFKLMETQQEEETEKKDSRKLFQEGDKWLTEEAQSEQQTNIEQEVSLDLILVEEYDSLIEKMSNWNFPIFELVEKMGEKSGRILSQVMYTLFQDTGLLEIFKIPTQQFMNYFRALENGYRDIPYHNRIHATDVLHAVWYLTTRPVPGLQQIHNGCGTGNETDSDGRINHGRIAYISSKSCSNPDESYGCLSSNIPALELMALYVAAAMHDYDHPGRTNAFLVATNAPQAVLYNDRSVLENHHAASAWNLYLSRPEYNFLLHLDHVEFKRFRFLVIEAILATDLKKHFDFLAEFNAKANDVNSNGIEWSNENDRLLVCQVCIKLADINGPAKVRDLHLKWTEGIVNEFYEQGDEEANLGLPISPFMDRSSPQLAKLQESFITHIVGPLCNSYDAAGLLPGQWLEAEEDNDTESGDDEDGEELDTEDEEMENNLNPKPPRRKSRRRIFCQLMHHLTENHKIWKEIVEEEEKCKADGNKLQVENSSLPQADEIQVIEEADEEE

[2] = Homo sapiens, HT-29, read-out: HT-29 growth inhibition: IC50
[3] = read-out: % PDE3 inhibition at 50 μM, cAMP, substrate cAMP, 50 μM
[4] = read-out: % PDE3 inhibition at 50 μM, cGMP, substrate cGMP, 50 μM
[5] = PDE3 inhibition IC50, cAMP, substrate cAMP
[6] = PDE3 inhibition IC50, cGMP, substrate cGMP

| IC50 [1, 2] [µM] | inhibition at 50 µM (PDE3B; [3]) [%] | inhibition at 50 µM (PDE3B; [4]) [%] | IC50 (PDE3B; [5]) [µM] | IC50 (PDE3B; [6]) [µM] | IC50 ([1]; read-out: HT-29 growth inhibition: IC50, HT-29 colorectal cancer cell line, 10 concentrations) [µM] | % PDE3 inhibition at 50 μM, cAMP (PDE3B; substrate cAMP, 50 μM) [%] | % PDE3 inhibition at 50 μM, cGMP (PDE3B; substrate cGMP, 50 μM) [%] | PDE3 inhibition with cAMP as substrate (in words) (PDE3B; substrate cAMP) | Compound | induction of apoptosis to the HT-29 cell line (in words) ([1]; HT-29 cell line, positive control) | HT-29 growth inhibition: % Growth inhibition at 50 μM ([1]; HT-29 colorectal cancer cell line, 50 μM, triplicate) [%] |
| --- | --- | --- | --- | --- | --- | --- | --- | --- | --- | --- | --- |
| > 50 | 77 | 95 |  |  |  |  |  |  | Cc1[nH]c(=O)c(C#N)cc1-c1ccncc1 [Milrinone, reference compound] | inactivity |  |
| 32 | 55 | 85 | 35.6 | 13.4 |  |  |  |  | COc1ccccc1-c1cc(-c2ccc(-c3ccc(Br)cc3)cc2)nc(N)c1C#N [Compound 3, 2-Amino-6-(4′-bromobiphenyl-4-yl)-4-(2-methoxyphenyl)nicotinonitrile] |  |  |
|  | ≤ 50 | 105 |  | 4 |  |  |  |  | COc1ccccc1-c1cc(-c2cccc(Br)c2)nc(N)c1C#N [Compound 1, 2-Amino-6-(3-bromophenyl)-4-(2-methoxyphenyl)nicotinonitrile] |  |  |
| 43 |  | ≤ 50 |  |  |  |  |  |  | CCOc1ccccc1-c1cc(-c2cccc(Br)c2)nc(N)c1C#N [Compound 2, 2-Amino-6-(3-bromophenyl)-4-(2-ethoxyphenyl)nicotinonitrile] |  |  |
| 1.34 | 62 | 78.6 | 24.2 | 10.8 |  |  |  |  | COc1ccccc1-c1cc(-c2cccc(Br)c2)nc2nc[nH]c(=O)c12 [Compound 7, 7-(3-Bromophenyl)-5-(2-methoxyphenyl)pyrido[2,3-d]pyrimidin-4(3H)-one] |  |  |
| 10.4 | 77 | 75 | 6.2 | 10.5 |  |  |  |  | N#Cc1c(-c2ccccc2Cl)cc(-c2ccccc2Br)[nH]c1=O [Compound 5, 6-(2-Bromophenyl)-4-(2-chlorophenyl)-2-oxo-1,2-dihydropyridine-3-carbonitrile] |  |  |
|  |  |  |  |  | 15.5 | 70 | 72 |  | 6-(2-Bromophenyl)-4-(2-ethoxyphenyl)-2-oxo-1,2-dihydropyridine-3-carbonitrile [Compound 4] |  | 68 |
| 18.3 | 48 | 85 |  | 10.9 |  |  |  | did not inhibit PDE3 | CCOc1ccccc1-c1cc(-c2cccc(Br)c2)nc2ncnc(N)c12 [Compound 6, 7-(3-Bromophenyl)-5-(2-ethoxyphenyl)pyrido[2,3-d]pyrimidin-4-amine] |  |  |
